Source: ChEMBL document CHEMBL1137343, “4-arylazo-3,5-diamino-1H-pyrazole CDK inhibitors: SAR study, crystal structure in complex with CDK2, selectivity, and cellular effects” (J Med Chem, 2006)

How the values were obtained:
[1] = target: T1, Cyclin-dependent kinase 2/cyclin E (Homo sapiens, UniProt P24941); test: Inhibition of CDK2/Cyclin E in presence of 15 uM ATP; assay type: protein-complex assay
MCF7 [2] = test: Antiproliferative activity against MCF7 cell line; assay type: functional, cell-based; details: Homo sapiens
In short: (§1)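 Cells grown in DMEM with 10% FCS, glutamine and penicillin/streptomycin at 37 °C, seeded in 96-well plates and preincubated 12 h. Compounds were added in 6-fold dilutions (1-100 µM) for 72 h. IC50 taken from dose-response curves.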

HOS [3] = test: Antiproliferative activity against HOS cell line; assay type: functional, cell-based; details: Homo sapiens; in short: as §1
G-361 [4] = test: Antiproliferative activity against G361 cell line; assay type: functional, cell-based; details: Homo sapiens; in short: as §1
K562 [5] = test: Antiproliferative activity against K562 cell line; assay type: functional, cell-based; details: Homo sapiens; in short: as §1
MCF7 [6] = test: Viability of MCF7 cells at 100 uM; assay type: functional, Homo sapiens
In short: (§2)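 Cells grown in DMEM with 10% FCS and 4 mM glutamine at 37 °C, plated in 96-well format, preincubated 12 h, then exposed 72 h. Live cells measured by Calcein AM (1 h) fluorescence at 485/538 nm; % viable cells given at 100 µM compound.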

HOS [7] = test: Viability of HOS cells at 100 uM; assay type: functional, Homo sapiens; in short: as §2
G-361 [8] = test: Viability of G361 cells at 100 uM; assay type: functional, Homo sapiens; in short: as §2
K562 [9] = test: Viability of K562 cells at 100 uM; assay type: functional, Homo sapiens; in short: as §2
[10] = target: T1, Cyclin-dependent kinase 2/cyclin E; test: Inhibition of CDK2/Cyclin E in presence of 100 uM ATP; assay type: protein-complex assay
[11] = target: Cyclin-dependent kinase 1/cyclin B (Homo sapiens, UniProt P06493); test: Inhibition of CDK1/Cyclin B in presence of 100 uM ATP; assay type: protein-complex assay
[12] = target: Cyclin-dependent kinase 2/cyclin A (Homo sapiens, UniProt P24941); test: Inhibition of CDK2/Cyclin A in presence of 100 uM ATP; assay type: protein-complex assay
[13] = target: Cyclin-dependent kinase 4/cyclin D1 (Homo sapiens, UniProt P11802); test: Inhibition of CDK4/Cyclin D1 in presence of 100 uM ATP; assay type: protein-complex assay
Chain of Cyclin-dependent kinase 4/cyclin D1 (P11802 whole entry): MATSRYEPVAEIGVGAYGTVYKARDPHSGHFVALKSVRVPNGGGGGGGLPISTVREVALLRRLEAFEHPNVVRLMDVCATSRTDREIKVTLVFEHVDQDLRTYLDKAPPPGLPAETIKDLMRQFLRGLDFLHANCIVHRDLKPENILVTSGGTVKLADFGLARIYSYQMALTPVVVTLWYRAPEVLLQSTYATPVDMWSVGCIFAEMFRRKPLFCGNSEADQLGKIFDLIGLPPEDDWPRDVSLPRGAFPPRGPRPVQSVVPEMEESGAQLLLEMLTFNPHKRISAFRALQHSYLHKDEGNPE
Chain of Cyclin-dependent kinase 4/cyclin D1 (P24385 whole entry, further chain): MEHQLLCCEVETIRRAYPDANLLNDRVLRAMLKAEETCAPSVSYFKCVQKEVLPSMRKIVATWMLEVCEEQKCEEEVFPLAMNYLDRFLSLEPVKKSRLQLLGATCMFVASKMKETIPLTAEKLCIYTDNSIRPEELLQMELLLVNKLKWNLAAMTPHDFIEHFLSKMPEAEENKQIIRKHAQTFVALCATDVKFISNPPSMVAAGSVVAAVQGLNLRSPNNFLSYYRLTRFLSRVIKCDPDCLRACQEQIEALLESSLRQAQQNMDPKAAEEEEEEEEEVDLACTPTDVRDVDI

[14] = target: Cyclin-dependent kinase 7/ cyclin H (Homo sapiens, UniProt P50613); test: Inhibition of CDK7/Cyclin H in presence of 100 uM ATP; assay type: protein-complex assay
Chain of Cyclin-dependent kinase 7/ cyclin H (P51946 whole entry): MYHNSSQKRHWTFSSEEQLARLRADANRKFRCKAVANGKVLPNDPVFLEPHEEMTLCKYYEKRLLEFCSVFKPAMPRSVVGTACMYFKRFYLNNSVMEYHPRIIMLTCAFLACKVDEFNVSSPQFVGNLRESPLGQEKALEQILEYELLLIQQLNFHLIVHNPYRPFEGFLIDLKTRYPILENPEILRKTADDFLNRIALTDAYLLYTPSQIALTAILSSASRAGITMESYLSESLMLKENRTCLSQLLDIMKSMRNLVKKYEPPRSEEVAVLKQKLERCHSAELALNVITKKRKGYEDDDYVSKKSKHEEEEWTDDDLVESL
Chain of Cyclin-dependent kinase 7/ cyclin H (P50613 whole entry): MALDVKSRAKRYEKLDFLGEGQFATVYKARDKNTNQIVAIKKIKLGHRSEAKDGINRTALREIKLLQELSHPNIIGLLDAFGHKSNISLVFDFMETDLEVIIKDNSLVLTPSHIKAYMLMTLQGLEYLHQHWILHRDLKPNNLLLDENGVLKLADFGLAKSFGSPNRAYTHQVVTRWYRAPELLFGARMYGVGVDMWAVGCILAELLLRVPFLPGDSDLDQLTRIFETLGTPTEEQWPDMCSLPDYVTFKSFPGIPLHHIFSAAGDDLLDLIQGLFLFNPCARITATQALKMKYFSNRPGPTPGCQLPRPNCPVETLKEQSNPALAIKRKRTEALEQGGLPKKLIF

CDK9/cyclin T1 = CDK9/cyclin T1 (Homo sapiens, UniProt P50750); test: Inhibition of CDK9/Cyclin T1 in presence of 100 uM ATP; assay type: protein-complex assay
Chain of CDK9/cyclin T1 (O60563 whole entry): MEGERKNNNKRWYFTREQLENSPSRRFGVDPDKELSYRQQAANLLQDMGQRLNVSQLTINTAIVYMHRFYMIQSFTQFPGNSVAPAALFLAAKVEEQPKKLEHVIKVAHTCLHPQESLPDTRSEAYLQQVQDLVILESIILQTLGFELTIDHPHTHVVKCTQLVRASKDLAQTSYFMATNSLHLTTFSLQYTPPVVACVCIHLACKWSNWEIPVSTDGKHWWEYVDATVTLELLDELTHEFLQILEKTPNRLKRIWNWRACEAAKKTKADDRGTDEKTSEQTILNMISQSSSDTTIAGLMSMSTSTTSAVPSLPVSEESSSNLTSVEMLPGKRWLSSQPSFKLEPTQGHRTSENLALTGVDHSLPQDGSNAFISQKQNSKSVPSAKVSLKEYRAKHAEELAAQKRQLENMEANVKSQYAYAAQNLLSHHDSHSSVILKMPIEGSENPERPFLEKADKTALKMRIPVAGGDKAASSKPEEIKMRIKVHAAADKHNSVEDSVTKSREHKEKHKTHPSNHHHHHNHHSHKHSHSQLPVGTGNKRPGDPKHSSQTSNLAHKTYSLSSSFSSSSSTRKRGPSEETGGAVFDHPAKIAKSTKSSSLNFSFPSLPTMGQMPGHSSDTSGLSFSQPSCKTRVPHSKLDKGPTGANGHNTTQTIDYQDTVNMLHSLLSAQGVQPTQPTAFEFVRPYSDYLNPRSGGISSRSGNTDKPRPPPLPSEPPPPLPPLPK
Chain of CDK9/cyclin T1 (P50750 whole entry): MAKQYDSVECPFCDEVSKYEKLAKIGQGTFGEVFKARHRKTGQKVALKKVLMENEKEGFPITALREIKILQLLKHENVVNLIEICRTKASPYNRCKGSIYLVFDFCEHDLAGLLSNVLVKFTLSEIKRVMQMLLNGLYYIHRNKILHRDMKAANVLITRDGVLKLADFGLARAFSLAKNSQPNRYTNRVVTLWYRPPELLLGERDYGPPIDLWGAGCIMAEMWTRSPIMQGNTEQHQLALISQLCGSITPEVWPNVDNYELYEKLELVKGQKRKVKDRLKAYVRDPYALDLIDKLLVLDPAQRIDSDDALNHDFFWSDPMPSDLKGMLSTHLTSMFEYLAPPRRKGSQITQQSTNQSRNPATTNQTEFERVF

HT-29 [15] = test: Inhibition of GAPDH mRNA synthesis in HT29 cells measured as number of copies per 10^6 cells by RT PCR at 70 uM after 6 hrs; assay type: functional, Homo sapiens
In short: (§3)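 HT-29 cells (5 × 10⁶) treated for 3, 6 or 12 h; total RNA extracted with TRI reagent, 3 µg reverse transcribed with random primers and M-MLV RT (42 °C, 60 min). Absolute transcript copies quantified by TaqMan real-time PCR, 50 cycles, against diluted gene-specific amplicon standards (30–1 000 000 copies); duplicate PCR per sample; values are means of four determinations ± SD.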

HT-29 [16] = test: Inhibition of GAPDH mRNA synthesis in HT29 cells measured as number of copies per 10^6 cells by RT PCR at 70 uM after 12 hrs; assay type: functional, Homo sapiens; in short: as §3
HT-29 [17] = test: Inhibition of CEA mRNA synthesis in HT29 cells measured as number of copies per 10^6 cells by RT PCR at 70 uM after 3 hrs; assay type: functional, Homo sapiens
In short: (§4)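 HT-29 cells were treated 3, 6 or 12 h; total RNA extracted with TRI reagent. 3 µg RNA reverse-transcribed with random primers and M-MLV RT at 42 °C for 60 min. CEA transcripts quantified by TaqMan real-time PCR: 50 cycles of 95 °C 15 s and 65 °C 15 s. Absolute copies came from amplicon standards of 30 to 10^6 copies, expressed per 10^6 cells. Samples run in duplicate PCR; values average of four determinations ± SD.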

HT-29 [18] = test: Inhibition of CEA mRNA synthesis in HT29 cells measured as number of copies per 10^6 cells by RT PCR at 70 uM after 6 hrs; assay type: functional, Homo sapiens; in short: as §4
HT-29 [19] = test: Inhibition of CEA mRNA synthesis in HT29 cells measured as number of copies per 10^6 cells by RT PCR at 70 uM after 12 hrs; assay type: functional, Homo sapiens; in short: as §4
HT-29 [20] = test: Inhibition of EpCAM mRNA synthesis in HT29 cells measured as number of copies per 10^6 cells by RT PCR at 70 uM after 3 hrs; assay type: functional, Homo sapiens; in short: as §3
HT-29 [21] = test: Inhibition of EpCAM mRNA synthesis in HT29 cells measured as number of copies per 10^6 cells by RT PCR at 70 uM after 6 hrs; assay type: functional, Homo sapiens; in short: as §3
HT-29 [22] = test: Inhibition of EpCAM mRNA synthesis in HT29 cells measured as number of copies per 10^6 cells by RT PCR at 70 uM after 12 hrs; assay type: functional, Homo sapiens; in short: as §3
HT-29 [23] = test: Inhibition of GAPDH mRNA synthesis in HT29 cells measured as number of copies per 10^6 cells by RT PCR at 70 uM after 3 hrs; assay type: functional, Homo sapiens; in short: as §3
HT-29 [24] = test: Cell cycle arrest in HT29 cells by accumulation at G0/G1 phase at 70 uM after 3 hrs; assay type: functional, Homo sapiens
In short: (§5)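 Subconfluent, asynchronous HT-29 cells were treated 3, 6 or 12 h, then pulsed with 10 µM BrdU for 30 min at 37 °C. Cells were fixed in ice-cold 70% ethanol, DNA denatured in 2 M HCl and neutralised with borate. Staining used FITC anti-BrdU, then propidium iodide (0.1 mg/mL) with RNase A. Analysis by flow cytometry with 488 nm laser.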

HT-29 [25] = test: Cell cycle arrest in HT29 cells by accumulation at S phase at 70 uM after 3 hrs; assay type: functional, Homo sapiens; in short: as §5
HT-29 [26] = test: Cell cycle arrest in HT29 cells by accumulation at G2/M phase at 70 uM after 3 hrs; assay type: functional, Homo sapiens; in short: as §5
HT-29 [27] = test: Cell cycle arrest in HT29 cells by accumulation at G0/G1 phase at 70 uM after 6 hrs; assay type: functional, Homo sapiens; in short: as §5
HT-29 [28] = test: Cell cycle arrest in HT29 cells by accumulation at S phase at 70 uM after 6 hrs; assay type: functional, Homo sapiens; in short: as §5
HT-29 [29] = test: Cell cycle arrest in HT29 cells by accumulation at G2/M phase at 70 uM after 6 hrs; assay type: functional, Homo sapiens; in short: as §5
HT-29 [30] = test: Cell cycle arrest in HT29 cells by accumulation at G0/G1 phase at 70 uM after 12 hrs; assay type: functional, Homo sapiens; in short: as §5
HT-29 [31] = test: Cell cycle arrest in HT29 cells by accumulation at S phase at 70 uM after 12 hrs; assay type: functional, Homo sapiens; in short: as §5
HT-29 [32] = test: Cell cycle arrest in HT29 cells by accumulation at G2/M phase at 70 uM after 12 hrs; assay type: functional, Homo sapiens; in short: as §5

| IC50 [1] [µM] | IC50 (MCF7 [2]) [µM] | IC50 (K562 [5]) [µM] | IC50 [10] [µM] | IC50 [11] [µM] | IC50 [12] [µM] | IC50 [13] [µM] | IC50 [14] [µM] | IC50 (CDK9/cyclin T1) [µM] | Compound | IC50 (HOS [3]) [µM] | IC50 (G-361 [4]) [µM] | Activity (MCF7 [6]) [%] | Activity (HOS [7]) [%] | Activity (G-361 [8]) [%] | Activity (K562 [9]) [%] | further results |
| --- | --- | --- | --- | --- | --- | --- | --- | --- | --- | --- | --- | --- | --- | --- | --- | --- |
| > 100 | > 100 | > 100 | – | – | – | – | – | – | Nc1n[nH]c(N)c1/N=N/c1ccc(C(=O)O)cc1 | > 100 | > 100 | 97 | 92 | 86 | 96 | – |
| 17 | > 100 | > 100 | 77 | > 100 | > 100 | > 100 | > 100 | 26 | Nc1n[nH]c(N)c1/N=N/c1ccccc1CO | > 100 | > 100 | 51 | 87 | 84 | 86 | – |
| 28 | > 100 | > 100 | – | – | – | – | – | – | Nc1n[nH]c(N)c1/N=N/c1cccc(C(=O)O)c1 | > 100 | > 100 | 102 | 94 | 93 | 84 | – |
| – | – | – | – | – | – | – | – | – | CC[C@H](CO)Nc1nc(NCc2ccccc2)c2ncn(C(C)C)c2n1 [SELICICLIB] | – | – | – | – | – | – | Activity (HT-29 [15]): 3146605; Activity (HT-29 [16]): 3926015; Activity (HT-29 [17]): 30568; Activity (HT-29 [18]): 19150; Activity (HT-29 [19]): 24350; Activity (HT-29 [20]): 8258813; Activity (HT-29 [21]): 6151085; Activity (HT-29 [22]): 6863365; Activity (HT-29 [23]): 3945095; Activity (HT-29 [24]): 48%; Activity (HT-29 [25]): 1.1%; Activity (HT-29 [26]): 50.9%; Activity (HT-29 [27]): 44%; Activity (HT-29 [28]): 0.1%; Activity (HT-29 [29]): 55.9%; Activity (HT-29 [30]): 64.5%; Activity (HT-29 [31]): 1.1%; Activity (HT-29 [32]): 34.5% |
| 40 | > 100 | 71 | – | – | – | – | – | – | Nc1n[nH]c(N)c1/N=N/c1ccc([N+](=O)[O-])cc1 | > 100 | > 100 | 60 | 80 | 61 | 25 | – |
| 6 | > 100 | > 100 | 51 | > 100 | > 100 | 56 | 82 | 1.5 | Nc1n[nH]c(N)c1/N=N/c1cccc(O)c1 | > 100 | > 100 | 71 | 83 | 70 | 53 | – |
| 22 | > 100 | > 100 | 100 | > 100 | > 100 | > 100 | > 100 | 15 | Nc1n[nH]c(N)c1/N=N/c1ccccc1 | > 100 | > 100 | 74 | 83 | 75 | 90 | – |
| 10 | > 100 | 50 | – | – | – | – | – | – | Nc1n[nH]c(N)c1/N=N/c1cccc2ccccc12 | > 100 | > 100 | 56 | 79 | 55 | 7.7 | – |
| 15 | 81 | 55 | – | – | – | – | – | – | Nc1n[nH]c(N)c1/N=N/c1cccc2c1CCCC2 | 92 | 77 | 39 | 32 | 27 | 26 | – |
| 92 | > 100 | > 100 | – | – | – | – | – | – | Nc1n[nH]c(N)c1/N=N/c1ccccc1C(=O)O | > 100 | > 100 | 97 | 91 | 96 | 89 | – |
| 6.1 | > 100 | 100 | 22 | 42 | 88 | 16 | 77 | 5.6 | Nc1n[nH]c(N)c1/N=N/c1ccccc1[N+](=O)[O-] | > 100 | > 100 | 62 | 57 | 58 | 48 | – |
| 2.5 | > 100 | > 100 | – | – | – | – | – | – | Nc1n[nH]c(N)c1/N=N/c1ccccc1O | > 100 | > 100 | 72 | 84 | 74 | 72 | – |
| 23 | 65 | 79 | 68 | > 100 | > 100 | 70 | > 100 | 12.4 | Nc1n[nH]c(N)c1/N=N/c1cccc([N+](=O)[O-])c1 | > 100 | > 100 | 44 | 95 | 69 | 28 | – |
